Data on ten compounds can be found in ChEMBL document CHEMBL1126922, “Synthesis of 2,4-disubstituted thiazoles and selenazoles as potential antitumor and antifilarial agents: 1. Methyl 4-(isothiocyanatomethyl)thiazole-2-carbamates, -selenazole-2- carbamates, and related derivatives” (J Med Chem, 1993).

The structures appear in SMILES notation.

Experiment [1] has as its system L1210. As to the kind of experiment: Growth rate in leukemia L1210 cells at 100 uM. The format is functional, Mus musculus. The procedure, abridged: (§1)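 L1210 cells were grown in static suspension at 38 °C in Fischer's medium with 10% heat-inactivated horse serum, with test compound present continuously for 3 days. Growth rate is the treated/control slope of semilog cell number versus time, calculated as control doubling time ÷ treated doubling time. If growth slowed during the run, the final rate at day 3 was used.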

Experiment [2] deals with L1210. The experiment is described as follows: In vitro inhibitory concentration of compound against leukemia L1210 cells. In kind it is functional, cell-based. The note with it: Mus musculus. The gist of the method:
(§2)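 L1210 murine leukemia cells kept in static suspension culture at 38 °C in Fischer's medium with 10% heat-inactivated horse serum. Growth measured over 3 days with the compound present continuously at various concentrations. Growth rate = control doubling time / treated doubling time, using the final rate if growth slowed. IC50 = concentration that cuts growth rate to 50% of control.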

Experiment [3] has as its system L1210. As to the kind of experiment: Growth rate measured as ratio of population doubling time of control cells to that of treated L1210 cells at 100 uM. In kind it is functional, Mus musculus. The procedure, abridged:
as §1

Experiment [4] deals with L1210. As to the kind of experiment: Growth rate measured as ratio of population doubling time of control cells to that of treated L1210 cells at 10 uM.
Experiment [5] relates to L1210. As to the kind of experiment: Effect on DNA synthesis in L1210 measured by inhibition of incorporation of [3H]dThd into acid insoluble material after 0 hours expressed as percent of control. In kind it is functional, Mus musculus. The arrangement: scale not given: the % may be the effect or the level left. The gist of the method: (§3)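 L1210 cells given 100 μM compound together with [methyl-3H]dThd (20 Ci/mmol, 1 μCi/mL) or [5-3H]Urd (28.5 Ci/mmol, 1 μCi/mL). Label pulse lasted 1 h, started either at compound addition (0 h) or 6 h later. 3H in the acid-insoluble fraction was counted by liquid scintillation. Values are % of control, mean of two determinations in separate experiments, with range.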

Experiment [6] deals with L1210. The experiment is described as follows: Effect on RNA synthesis in L1210 measured by inhibition of incorporation of [3H]uridine into acid insoluble material after 6 hours expressed as percent of control. Details: scale not given: the % may be the effect or the level left; call rule not given here. The format is functional, Mus musculus. The procedure, abridged: as §3
Experiment [7] deals with L1210. The experiment is described as follows: Effect on protein synthesis in L1210 measured by inhibition of incorporation of [3H]leucine into acid insoluble material after 6 hours expressed as percent of control. The format is functional, Mus musculus. The arrangement: scale not given: the % may be the effect or the level left. The procedure, abridged:
(§4)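 100 μM compound and L-[3,4,5-3H]leucine (143 Ci/mmol, 1 μCi/mL) were added together to L1210 cells ((1-1.5) × 10^5 cells/mL) for a 1 h pulse, started at 0 h or 6 h after compound. Duplicate samples were chilled in ice-cold Puck's Saline G, washed, and precipitated with BSA plus 8% perchloric acid on ice for 30 min. The pellet was hydrolysed in 1 N NaOH at 37 °C and counted; results are % of control.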

Experiment [8] concerns L1210. The experiment is described as follows: Effect on protein synthesis in L1210 measured by inhibition of incorporation of [3H]leucine into acid insoluble material after 0 hours expressed as percent of control. In kind it is functional, Mus musculus. The arrangement: scale not given: the % may be the effect or the level left. The gist of the method: as §4
For experiment [9], the system named is L1210. The experiment is described as follows: Effect on DNA synthesis in L1210 measured by inhibition of incorporation of [3H]dThd into acid insoluble material after 6 hours expressed as percent of control. In kind it is functional, Mus musculus. The arrangement: scale not given: the % may be the effect or the level left. The gist of the method: as §3
In experiment [10] the test system is L1210. As to the kind of experiment: Effect on RNA synthesis in L1210 measured by inhibition of incorporation of [3H]uridine into acid insoluble material after 0 hours expressed as percent of control. In kind it is functional, Mus musculus. Details: scale not given: the % may be the effect or the level left. The procedure, abridged:
as §3

In experiment [11] the test system is L1210. The experiment is described as follows: In vitro inhibitory concentration of compound against leukemia L1210 cells; No significant inhibition. In kind it is functional, cell-based, Mus musculus. The gist of the method: as §2

In the case of `COC(=O)Nc1nc(CCO)cs1`, the GR control in the experiment on L1210 [1] amounted to 102%.

For the compound `COC(=O)Nc1nc(CN=C=S)c[se]1`, the 50% inhibitory concentration (IC50) – broadly, the concentration needed to halve the response being measured – in the experiment on L1210 [2] is 22 µM. In addition, the GR in the experiment on L1210 [3] was determined as 31%.

Consider `COC(=O)Nc1nc(CCI)cs1`, for which the GR with L1210 [4] came out at 92%.

Turning to `COC(=O)Nc1nc(CN=C=[Se])cs1`, it took 7.6 µM to reach half-maximal inhibition in the experiment with L1210 [2] (IC50). The GR in the experiment with L1210 [3] amounted to 0%.

For `COC(=O)Nc1nc(CCl)c[se]1`, the GR in the experiment with L1210 [3] was found to be 103%.

As for `COC(=O)Nc1nc(CN=C=S)cs1`, in the experiment on L1210 [2], the IC50 was 3.2 µM. In addition, the Effect is 88% with L1210 [5]; 67% with L1210 [6]; 48% in the experiment with L1210 [7]; 58% in the experiment with L1210 [8]; 56% with L1210 [9]; 74% in the experiment on L1210 [10]. For the same compound, in the experiment on L1210 [3], the GR is given as 0%.

For `COC(=O)Nc1nc(CCN=C=S)cs1`, the IC50 with L1210 [2] amounted to 26 µM. For the same compound, the GR in the experiment on L1210 [3] stood at 0%.

Take `COC(=O)Nc1nc(CCCl)cs1`: the GR with L1210 [3] is recorded as 92%.

Take `COC(=O)Nc1nc(CCl)cs1`: in the experiment with L1210 [3], the GR worked out at 96%. Further, the IC50 result in the experiment with L1210 [11] was “Not Active”.

For the compound `CCOC(=O)Cc1csc(NC(=O)OC)n1`, in the experiment on L1210 [3], the GR was 104%.
